Series [1] deals with RAW264.7. In words: Inhibition of LPS-induced nitric oxide production in mouse RAW264.7 cells after 24 hrs by Griess assay. It is filed as functional, cell-based. The conditions noted are these: RAW264.7, 24 h. In short, it runs like this:
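RAW 264.7 cells seeded at 2 × 10^6 cells/mL and stimulated with 1 μg/mL LPS, with or without compounds, for 24 h at 37 °C. Cell-free supernatant was mixed 1:1 with Griess reagent (2% sulfanilamide in 5% phosphoric acid plus 0.2% N-(1-naphthyl)ethylenediamine). Nitrite was read at 550 nm against sodium nitrite standards. Aminoguanidine and indomethacin were positive controls. Means ± SD from triplicate experiments.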

The test system of series [2] is RAW264.7. In words: Cytotoxicity against mouse RAW264.7 cells assessed as cell viability at nitric oxide IC50 level by MTT assay. It counts as cell-based. The method, boiled down:
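Viability was read by MTT colorimetric assay on the cells remaining after the NO assay. That assay seeded RAW 264.7 cells at 2 × 10^6 cells/mL and stimulated them with 1 μg/mL LPS, with or without compounds, for 24 h at 37 °C.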

Bounds are passed on as bounds.

Data on 16 compounds can be found in ChEMBL document CHEMBL3779830, “Diterpenoids from the Roots of Euphorbia fischeriana with Inhibitory Effects on Nitric Oxide Production” (J Nat Prod, 2016).

Usually IC50 stands for the concentration needed to halve the response being measured. High values mean weaker potency, low ones greater potency. In the series with RAW264.7 [1], `CC1=C[C@]23C(=O)[C@@H](C=C(CO)[C@@H](O)[C@]2(O)[C@H]1O)[C@H]1[C@@H](C[C@H]3C)C1(C)C` [INGENOL] had an IC50 of over 20 µM. Further, the Activity result in the series with RAW264.7 [2] is “Non-toxic”. Regarding `C=C[C@]1(C)CC[C@@]2(C)c3cc(O)c(O)c(C)c3CC[C@@H]2C1`, 7.4 µM corresponded to half-maximal inhibition in the series on RAW264.7 [1] (IC50). In the series on RAW264.7 [2], the Activity entry is given as “Non-toxic”. Compound `C=C[C@]1(C)CC[C@@]2(C)C3=CC(=O)O[C@@H]3C(C)(C)C[C@H](O)[C@@H]2C1` came in with an IC50 with RAW264.7 [1] of over 20 µM. Besides, the Activity result in the series on RAW264.7 [2] is “Non-toxic”. In the series with RAW264.7 [1], `C[C@H]1C[C@]2(OC(=O)/C=C/c3ccccc3)C(=O)/C(CO)=C/[C@@H]3[C@H](CC[C@@]4(C)O[C@H]4[C@H]2[C@H]1O)C3(C)C` came in with an IC50 of 9.4 µM. The Activity entry in the series on RAW264.7 [2] is “Non-toxic”. Regarding `CC1=C2C=C3[C@@H](O)C[C@@H]4C(C)(C)CCC[C@@]4(C)[C@@H]3[C@@H](O)[C@H]2OC1=O`, in the series on RAW264.7 [1], the IC50 was over 20 µM. In the series on RAW264.7 [2], the Activity result is given as “Non-toxic”.

In the series with RAW264.7 [1], `CC1=C2[C@@H](O)C3=C([C@@H](O)[C@H]2OC1=O)[C@]1(C)CCCC(C)(C)[C@H]1CC3` gave an IC50 of over 20 µM. Also, the Activity result in the series on RAW264.7 [2] is reported as “Non-toxic”.

With `CC1=C2[C@H]3O[C@]34CC[C@@H]3C(C)(C)CCC[C@@]3(C)[C@@H]4[C@@H](O)[C@H]2OC1=O`, the IC50 in the series with RAW264.7 [1] came out at 12.6 µM. The Activity result in the series with RAW264.7 [2] is “Non-toxic”.

`C=C1C[C@@]23CC[C@@H]4C(C)(C)C(=O)CC[C@@]4(C)[C@@H]2C[C@@H]1[C@@H](O)C3=O`: the IC50 in the series with RAW264.7 [1] is over 20 µM. The Activity result in the series with RAW264.7 [2] is recorded as “Non-toxic”.

In the series on RAW264.7 [1], `CC1=C2C(=O)C3=C([C@@H](O)[C@H]2OC1=O)[C@]1(C)CCCC(C)(C)[C@H]1CC3` displayed an IC50 of over 20 µM. In addition, the Activity result with RAW264.7 [2] is on record as “Non-toxic”. As for `N=C(N)NN` [PIMAGEDINE], the IC50 in the series with RAW264.7 [1] came to 18.7 µM. `CC1=C2[C@@H](O)[C@@]3(O)CC[C@@H]4C(C)(C)CCC[C@@]4(C)[C@@H]3[C@@H](O)[C@H]2OC1=O`: the IC50 in the series on RAW264.7 [1] was over 20 µM. In addition, the Activity entry in the series on RAW264.7 [2] was “Non-toxic”. As for `COc1ccc2c(c1)c(CC(=O)O)c(C)n2C(=O)c1ccc(Cl)cc1` [INDOMETHACIN], inhibition with RAW264.7 [1] was half-maximal at 12.5 µM (IC50). In turn, `CC1=C2C=C3CC[C@@H]4C(C)(C)CCC[C@@]4(C)[C@@H]3[C@H](O)[C@H]2OC1=O` had an IC50 in the series with RAW264.7 [1] of over 20 µM. Moreover, the Activity result with RAW264.7 [2] is reported as “Non-toxic”.

As to `CC1=C2[C@@H](O)C3=CC[C@@H]4C(C)(C)CCC[C@@]4(C)[C@@H]3[C@@H](O)[C@H]2OC1=O`, the IC50 in the series with RAW264.7 [1] is over 20 µM. Also, in the series on RAW264.7 [2], the Activity result was “Non-toxic”.

Turning to `C=C[C@]1(C)CC[C@]2(C)[C@H](CC[C@H]3[C@@](C)(CO)C(=O)C=C[C@]32O)C1`, in the series on RAW264.7 [2], the Activity entry is listed as “Non-toxic”. In turn, `CC1=C2[C@H](OC1=O)[C@H](O)[C@H]1[C@]3(C)CCCC(C)(C)[C@H]3CC[C@@]1(O)[C@H]2O` returned an IC50 in the series with RAW264.7 [1] of 5.6 µM. For the same compound, the Activity result with RAW264.7 [2] was “Non-toxic”.
